Compound activity: PubChem BioAssay, several laboratories
Hits are enriched below; roughly 5.3% of the tested compounds scored in any of these assays.
CSC inhib: blocks cancer stem cells; AID 2717; inhibition, % at 7.5 µM; 1.1% of 300,000 active; cancer stem cell-like cells viability, luminescence; in the data active means inhibition above about 75%; inconclusive means no clear call, values can overlap the other calls; tested in HMLE shEcad cells
T cruzi inh: blocks replication of Trypanosoma cruzi; 1.4% of 300,000 active; AID 1885; T. cruzi beta-gal in NIH3T3, luminescence, 90 h; inhibition, % (test concentration not listed);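 active means mean inhibition across valid replicates above about 55%, limit read from the data; inconclusive means mean below that limit but half or more replicates reach it; inactive means mean below it, under half of replicates reach it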;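 further: signal also drops with host cell toxicity which is not excluded here; 0% = plate median of DMSO wells and 100% = zero luminescence signal; higher percent means less beta-gal luminescence so fewer parasites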
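Assay system: NIH/3T3 host cells with β-galactosidase reporter T. cruzi; input: 5,000 host fibroblasts per well; compound: single 50 nL compound addition per well in DMSO; timing: ≥90 h infection period, 3 h prior cell attachment; measured by: GalScreen β-gal luminescence, detergent lysis, 60 min; evaluation: percent inhibition of parasite-derived β-gal signal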
NLRP3 yeast inh: blocks the NALP3 inflammasome reconstituted in yeast. inhibition, % at 10 µM. Yeast reconstituted NLRP3/ASC/caspase-1, beta-gal luminescence, 24 h. 0.39% of 330,000 active;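 active means inhibition of 50% or more; inactive means inhibition below 50%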;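 further: plate controls were induced DMSO wells for no effect and uninduced yeast grown without galactose for full effect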
Mdm2-MdmX inh: inhibitors of human Mdm2/MdmX interaction | inhibition, % at 8 µM | O15151+Q00987 | SaOS-2 split-luciferase Mdm2/MdmX complementation, luminescence | 3% of 330,000 active;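 active means inhibition of at least 50% at 8 µM in the primary screen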
Target sequence (O15151 whole entry, looked up): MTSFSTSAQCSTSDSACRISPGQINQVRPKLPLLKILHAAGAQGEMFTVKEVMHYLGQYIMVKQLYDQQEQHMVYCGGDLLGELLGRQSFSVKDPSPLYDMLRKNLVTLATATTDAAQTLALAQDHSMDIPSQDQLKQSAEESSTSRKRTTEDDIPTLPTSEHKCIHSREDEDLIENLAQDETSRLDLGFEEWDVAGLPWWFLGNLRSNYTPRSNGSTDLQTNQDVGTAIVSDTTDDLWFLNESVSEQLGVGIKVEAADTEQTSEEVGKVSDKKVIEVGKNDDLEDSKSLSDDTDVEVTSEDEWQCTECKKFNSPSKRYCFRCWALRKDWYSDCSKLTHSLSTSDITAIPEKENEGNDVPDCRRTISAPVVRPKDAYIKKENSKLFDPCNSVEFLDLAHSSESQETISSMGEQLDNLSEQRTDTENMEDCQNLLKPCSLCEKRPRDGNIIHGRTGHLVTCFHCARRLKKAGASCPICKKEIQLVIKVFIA
Target sequence (Q00987 whole entry, looked up): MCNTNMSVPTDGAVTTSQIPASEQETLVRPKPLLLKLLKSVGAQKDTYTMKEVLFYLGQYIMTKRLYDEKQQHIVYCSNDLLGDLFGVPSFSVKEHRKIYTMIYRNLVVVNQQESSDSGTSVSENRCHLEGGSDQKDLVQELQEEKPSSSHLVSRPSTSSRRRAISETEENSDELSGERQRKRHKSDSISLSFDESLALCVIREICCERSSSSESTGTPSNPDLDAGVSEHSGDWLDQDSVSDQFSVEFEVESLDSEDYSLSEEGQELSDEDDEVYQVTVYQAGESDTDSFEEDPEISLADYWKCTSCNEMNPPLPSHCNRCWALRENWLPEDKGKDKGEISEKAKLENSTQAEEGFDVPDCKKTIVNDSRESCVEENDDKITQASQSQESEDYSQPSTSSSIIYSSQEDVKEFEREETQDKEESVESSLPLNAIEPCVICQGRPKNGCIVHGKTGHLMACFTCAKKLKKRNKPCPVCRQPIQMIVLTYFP
Calb FLC: affects C. albicans growth with fluconazole; 0.57% of 300,000 active; growth inhibition, % (no concentration beside the values); C. albicans CaCi-2 (fluconazole-resistant clinical isolate) + fluconazole, Alamar Blue growth, 48 h;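 active means growth inhibition above about 58% in most replicates, limit read from the data, passing the limit was not always enough; inconclusive means exactly half the replicates above a set limit; inactive means most replicates below a set limit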;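 further: all wells also contain fluconazole at 8 µg/ml as a sub-toxic cotreatment; 0% = median of DMSO wells and 100% = median of geldanamycin control wells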
Beta apoptosis: blocks beta cell apoptosis; INS-1E cytokine-induced death, ATP luminescence, 48 h; percent of positive-control rescue, neutral wells zero; protection from apoptosis, % (no concentration beside the values); 0.8% of 300,000 active;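 active means Every replicate reaches about 75%, or at least half do and their mean reaches it too, limit read from the data; inconclusive means At least half of replicates reach the limit but their mean does not; inactive means Under half of replicates reach the limit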;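 further: 0% = cytokine-treated negative control wells and 100% = positive control rescue; higher means more ATP so stronger rescue from cytokine killing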
Active calls of the source: *; ? = inconclusive; nt = no result shown.

SMILES	CSC inhib	T cruzi inh	NLRP3 yeast inh	Mdm2-MdmX inh	Calb FLC	Beta apoptosis
Cc1ccc(OCCCC(=O)Nc2nc3ccccc3[nH]2)cc1	nt	-1	6	-1	110*	4
COc1cc(/C=N/N2C(=O)C3C4c5ccccc5C(c5ccccc54)C3C2=O)ccc1O (stereo not given)	19	5	-19	14	-8	3
NC(=O)c1sc(-c2ccsc2)cc1NS(=O)(=O)c1ccc(C(F)(F)F)cc1	79*	-22	-4	13	14	13
Nc1nc(CN2CCN(c3ccccn3)CC2)nc(Nc2ccc(F)cc2)n1	nt	-11	12	-1	92*	2
O=C(Nc1ccc(Cl)cc1)Nc1ccccc1Sc1ncc([N+](=O)[O-])s1	84*	18	13	-22	-5	23
C1=C(c2sc3ccccc3c2-c2ccc(OCCN3CCOCC3)cc2)CCCC1	88*	nt	-3	27	nt	2
Cc1onc(-c2ccccc2)c1C(=O)Nc1nnc(C(C)C)s1	-4	-1	6	17	3	-2
CCc1noc(C)c1C(=O)Nc1nc(-c2ccc(F)cc2)c(C)s1	0	27	13	22	-14	8
CCSCc1nnc(SCC(=O)Nc2ccc(OC)cc2)n1C	-4	-5	7	19	-10	3
O=C(NCc1ccc(F)cc1)c1c2c(nc3ccccc13)CCN(Cc1ccccc1)C2	2	18	4	31	-9	8
Cc1ccc(OCC(=O)NNC(=S)NC(=O)C2CC2)c(C)c1	0	nt	42	39	103*	7
CC(C)(C)NC(=O)N1CCN(S(=O)(=O)c2ccc3c(c2)CCC3)CC1	7	nt	17	9	nt	-5
COc1ccc(/C=C/C(=O)C2CC2)cc1COc1c(C)cccc1C	48	29	18	30	97*	11
C=CCn1c(NS(=O)(=O)c2ccccc2)c(S(=O)(=O)c2ccc(C)cc2)c2nc3ccccc3nc21	9	3	nt	nt	11	-1
COc1c(C)cc(Br)cc1C(=O)Nc1ccccc1N1CCN(C(=O)c2ccccc2)CC1	33	66*	21	25	-10	29
COC(=O)c1ccc(-c2ccc([C@H]3[C@H]4C=CC[C@@H](C)[C@@H]4C(=O)N3Cc3ccccc3)c(F)c2)cc1	-1	-10	5	39	4	3
Cc1ccc(C(=O)N2CCN(S(=O)(=O)c3ccc(C)c([N+](=O)[O-])c3)C2)cc1	-3	20	-6	-32	-9	nt
COc1ccc(-n2c(Cc3cccn3C)nnc2SCC(=O)Nc2cccc(NC(C)=O)c2)cc1	-11	4	13	-6	9	-4
Cc1ccc(/C=C/C(=O)NCCCN2CCN(CCCNC(=O)/C=C/c3ccc(C)o3)CC2)o1	-3	6	2	15	55	-2
C=CCc1cc(Cl)ccc1OCCN(C)C	-10	57*	18	1	-15	-1
Cn1c(-c2c(N)n(CCc3ccccc3)c3nc4ccccc4nc23)nc2ccccc21	40	52	0	47	94*	45
O=[N+]([O-])c1cccc(-c2nnc(CNC3CC3)o2)c1	0	-17	9	17	-1	-1
N#CC1=C(N)Oc2c(ccc3ccccc23)C1c1ccsc1 (stereo not given)	nt	75*	-1	-23	48	4
Cc1ccccc1N1C(=O)c2sc3nc4c(c(=O)n3c2C1=O)CCC4	-22	-34	10	6	17	6
Fc1ccc(NC(=S)Nc2cc(-c3ccccc3)[nH]n2)cc1Cl	88*	34	16	-8	11	1
SMILES	CSC inhib	T cruzi inh	NLRP3 yeast inh	Mdm2-MdmX inh	Calb FLC	Beta apoptosis
COc1ccc(Cl)cc1Nc1nnc(-c2ccncc2)s1	nt	-13	4	29	14	nt
COc1ccccc1/C=C/CN1CCCC(CCC(=O)NCc2ccccc2F)C1 (stereo not given)	4	76*	-5	11	-2	-2
COc1ccc(/C=C2\CC/C(=C\c3ccc(OC)c(OC)c3)C2=O)cc1OC	-19	4	5	20	-13	1
CCOC(=O)c1c(-c2ccccc2)csc1NC(=O)CCN1C(=O)c2ccccc2C1=O	55	2	27	15	18	-8
CC(=O)Nc1ccc(NC(=O)Nc2ccccc2)cc1	2	-9	-11	-26	-6	3
COc1ccccc1NC(=O)c1cc2cc(Br)ccc2cc1O	106*	0	nt	nt	0	?
